Positions count from the first letter of the chain named. pKd: −log10 of the molar value. Like-named read-outs stand apart in the source and are kept apart here.
Columns and labels:
GK-W99 (W167F/W257F) = molecular target: T1, GK-W99 (W167F/W257F) (Homo sapiens, UniProt P35557, W167F/W257F); assay: Change of tryptophan fluorescence yield of GK-W99 on adding glucose or glycerol; format: binding; conditions: GK-W99, 95% glycerol/buffer (v/v)
T1 sequence (P35557 1-465 W167F/W257F): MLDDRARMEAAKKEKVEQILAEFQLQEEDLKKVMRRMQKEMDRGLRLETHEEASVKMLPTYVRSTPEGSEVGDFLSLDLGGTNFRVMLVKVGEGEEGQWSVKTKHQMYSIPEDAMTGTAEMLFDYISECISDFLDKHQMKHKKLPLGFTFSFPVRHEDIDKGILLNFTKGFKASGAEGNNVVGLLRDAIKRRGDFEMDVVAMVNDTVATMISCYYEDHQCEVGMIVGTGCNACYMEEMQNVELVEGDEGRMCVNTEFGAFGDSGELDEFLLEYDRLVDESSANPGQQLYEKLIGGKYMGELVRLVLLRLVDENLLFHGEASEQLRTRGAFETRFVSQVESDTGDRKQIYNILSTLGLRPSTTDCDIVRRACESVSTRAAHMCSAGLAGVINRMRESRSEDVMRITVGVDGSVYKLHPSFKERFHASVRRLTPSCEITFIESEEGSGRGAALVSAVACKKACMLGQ
Outline: (§1)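 Recombinant human β-cell glucokinase single-Trp variant, made as a GST fusion in E. coli, cleaved with factor Xa, and repurified. Buffer was 20 mM K phosphate, 50 mM KCl, 1 mM EDTA, 1 mM DTT, pH 7.2, with or without 100 mM D-glucose or 95% glycerol (v/v). Excitation 295 nm, emission 300–500 nm, 20 °C. Quantum yield was measured against NATA (φ 0.14) in water at A < 0.05, with refractive-index correction. The ratio is with/without additive.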

GK-W167 (W99R/W257F) = molecular target: T2, GK-W167 (W99R/W257F) (Homo sapiens, UniProt P35557, W257F/W99R); assay: Change of tryptophan fluorescence yield of GK-W167 on adding glucose or glycerol; format: binding
T2 sequence (P35557 1-465 W99R/W257F): T1 sequence (P35557 1-465 W167F/W257F) with W99R, F167W
Outline: as §1

GK-WT = assay: Change of tryptophan fluorescence yield of GK-WT on adding glucose or glycerol; format: binding, human
GK-W257 (W99R/W167F) = molecular target: T3, GK-W257 (W99R/W167F) (Homo sapiens, UniProt P35557, W167F/W99R); assay: Change of tryptophan fluorescence yield of GK-W257 on adding glucose or glycerol; format: binding; conditions: GK-W257, 95% glycerol/buffer (v/v)
T3 sequence (P35557 1-465 W99R/W167F): T1 sequence (P35557 1-465 W167F/W257F) with W99R, F257W
Outline: as §1

[1] = molecular target: T4, GK-W65 (W99R/W167F/W257F/T65W) (Homo sapiens, UniProt P35557, T65W/W167F/W257F/W99R); assay: Change of tryptophan fluorescence yield of GK-W65 on adding glucose or glycerol; format: binding; conditions: GK-W65, 95% glycerol/buffer (v/v)
T4 sequence (P35557 1-465 T65W/W99R/W167F/W257F): T1 sequence (P35557 1-465 W167F/W257F) with T65W, W99R
Outline: as §1

[2] = molecular target: T5, GK-WT (recombinant wild type human β-cell glucokinase) (Homo sapiens, UniProt P35557); assay: D-glucose binding to GK-WT by tryptophan fluorescence titration
T5 sequence (P35557 1-465): T1 sequence (P35557 1-465 W167F/W257F) with F167W, F257W
Outline: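 Recombinant human wild-type β-cell glucokinase was titrated with D-glucose in K-phosphate buffer, pH 7.2, with or without cosolvent, and read by Trp fluorescence at 20 °C (excitation 295 nm, emission 300–500 nm). Fluorescence was fitted to F = F0 + (Fsat − F0)[glucose]/([glucose] + Kd) to give Kd and F/F0, the intensity at glucose saturation over the intensity without glucose.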

| (Φf)/Φ0 observed, fluorescence quantum yield with/without (times) (GK-W99 (W167F/W257F)) | (Φf)/Φ0 observed, fluorescence quantum yield with/without (times) (GK-W99 (W167F/W257F); listed as Glycerol) | (Φf)/Φ0 observed, fluorescence quantum yield with/without (times) (GK-W167 (W99R/W257F); GK-W167, 95% glycerol/buffer (v/v)) | (Φf)/Φ0 observed, fluorescence quantum yield with/without (times) (GK-W257 (W99R/W167F)) | (Φf)/Φ0 observed, fluorescence quantum yield with/without (times) [1] | (Φf)/Φ0 observed, fluorescence quantum yield with/without (times) (GK-W167 (W99R/W257F); GK-W167, 100 mM D-glucose in buffer, listed as Glucose) | (Φf)/Φ0 observed, fluorescence quantum yield with/without (times) (GK-W167 (W99R/W257F); GK-W167, 100 mM D-glucose in buffer, listed as glucose) | F/F0 upon D-glucose binding ([2]; 1 M sucrose) | F/F0 upon D-glucose binding ([2]; 1 M trehalose) | F/F0 upon D-glucose binding ([2]; 2 M L-glucose) | F/F0 upon D-glucose binding ([2]; 20% glycerol) | pKd ([2]; D-glucose binding KD, 1 M sucrose) | pKd ([2]; D-glucose binding KD, 1 M trehalose) | pKd ([2]; D-glucose binding KD, 2 M L-glucose) | pKd ([2]; read-out: D-glucose binding KD, PO4 buffer pH 7.2, 20 °C) | SMILES | (Φf)/Φ0 observed, fluorescence quantum yield with/without (times) (GK-WT; 95% glycerol/buffer (v/v)) | (Φf)/Φ0 observed, fluorescence quantum yield with/without (times) (GK-WT; 100 mM D-glucose in buffer, listed as Glucose) | (Φf)/Φ0 observed, fluorescence quantum yield with/without (times) (GK-WT; 100 mM D-glucose in buffer, listed as glucose) |
| --- | --- | --- | --- | --- | --- | --- | --- | --- | --- | --- | --- | --- | --- | --- | --- | --- | --- | --- |
| over 4.6 | 4.6 | ~2.3 | 1.3 | 1.1 |  |  |  |  |  |  |  |  |  |  | OCC(O)CO [glycerol] | 2.6 |  |  |
|  |  |  |  |  | 1.8 | about 1.8 | 1.74 | 1.71 | 1.63 | 1.74 | 2.45 | 2.76 | 2.95 | 2.13 | OC[C@H]1OC(O)[C@H](O)[C@@H](O)[C@@H]1O (stereo partly drawn) [D-glucose] |  | 2.0 | ~2 |

Source: paper PMC6025808 (Journal of fluorescence, 2017)
